In the array DNA melting data of Ke et al. (doi:10.1101/2024.01.08.574731):

Key:
[1] = folding enthalpy; higher = less favourable; fluorescence melt of hairpins on a sequencing array, two-state fit; conditions: sodium 0.088 M
How it was run: (§1)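 Library hairpins on a sequenced MiSeq flow cell carried annealed Cy3 and quencher oligos, and their Cy3 fluorescence was imaged in 50 mM Na-HEPES pH 8.0 with 25 mM NaCl, in 2.5 °C steps up to 60 °C. Signals were normalised to Cy3 before quenching and to control constructs. Melting temperature and folding enthalpy were obtained from bootstrapped two-state fits, combined by inverse-variance weighting across four replicates, and the fitted temperatures were then raised by 9.35 °C to match UV melts.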

[2] = melting temperature; fluorescence melt of hairpins on a sequencing array, two-state fit, raised by 9.35 °C to match UV melts; conditions: sodium 0.088 M
How it was run: as §1

Q: What does the source list for GCACATCGAAAGATCTGC (((.(((....))).)))?
A: folding enthalpy [1]: -28.3 kcal/mol; Tm [2]: 36 °C

Q: Which results are given for GTTTACGGAAACGCAAAC ((((.((....)).))))?
A: folding enthalpy [1]: -27.7 kcal/mol; Tm [2]: 37.3 °C

Q: With GCTACTGAAAAGTAGC ((((((....)))))) as the sequence, how does the folding enthalpy [1] read?
A: Its folding enthalpy is -35.1 kcal/mol.

Q: And the Tm [2]?
A: The Tm was 56.7 °C.

Q: For GCGTACGAAAGTATGCGC ((((((....)))..))), which folding enthalpy [1] is on record?
A: The folding enthalpy was -37.5 kcal/mol.

Q: And the Tm [2]?
A: Its Tm is 58.4 °C.

Q: With GGGATACGAAAGTACCC (((.(((....)))))) as the sequence, how does the folding enthalpy [1] read?
A: The folding enthalpy was -27.4 kcal/mol.

Q: And the Tm [2]?
A: The Tm was 51.2 °C.

Q: For GTTAACGAAAGTTGAAAC ((((((....)))..))), which folding enthalpy [1] is on record?
A: The folding enthalpy was -11.1 kcal/mol.

Q: And the Tm [2]?
A: The Tm was 24.9 °C.

Q: For GGAAGTGGAAACGTTTCC ((((..(....)..)))), which folding enthalpy [1] is on record?
A: The folding enthalpy was -13.3 kcal/mol.

Q: What about the Tm [2] of the same sequence?
A: The Tm was 37.6 °C.

Q: What does the source list for GTTTTCGGAAACGAGAAC (((.(((....))).)))?
A: folding enthalpy [1]: -27.4 kcal/mol; Tm [2]: 41.6 °C

Q: Which folding enthalpy [1] does the source give for GTCCTAGAAATAGGAC ((((((....)))))) here?
A: Its folding enthalpy is -36.6 kcal/mol.

Q: And the Tm [2]?
A: Its Tm is 50.6 °C.

Q: What does the source list for GAGGTGGGAAACCACTTC ((.((((....)))).))?
A: folding enthalpy [1]: -21.4 kcal/mol; Tm [2]: 46 °C

Q: For GGTCTCGAAAGAGTTACC ((((((....)))..))), which folding enthalpy [1] is on record?
A: The folding enthalpy was -17.3 kcal/mol.

Q: And the Tm [2]?
A: Its Tm is 32.3 °C.

Q: What does the source list for GCTAGGCGAAAGCGTGGC ((.(.((....)).).))?
A: folding enthalpy [1]: -19.5 kcal/mol; Tm [2]: 49.8 °C

Q: Which folding enthalpy [1] does the source give for GCCAGGGGAAACCTTGGC ((((.((....)).)))) here?
A: Its folding enthalpy is -43.9 kcal/mol.

Q: What about the Tm [2] of the same sequence?
A: The Tm was 53.4 °C.

Q: What does the source list for GTTATGGGAAACCATAGC (.(((((....))))).)?
A: folding enthalpy [1]: -24.1 kcal/mol; Tm [2]: 36.9 °C

Q: For CGCGCGGAAACGCCAGCG ((((((....)))..))), which folding enthalpy [1] is on record?
A: The folding enthalpy was -23 kcal/mol.

Q: What about the Tm [2] of the same sequence?
A: The Tm was 53.9 °C.

Q: For GCCCTCGAAAGAGATGGC ((((((....)))..))), which folding enthalpy [1] is on record?
A: The folding enthalpy was -23.6 kcal/mol.

Q: And the Tm [2]?
A: Its Tm is 46.4 °C.

Q: With GGCAGCGAAAGCTCTGCC ((((((....)))..))) as the sequence, how does the folding enthalpy [1] read?
A: Its folding enthalpy is -24.5 kcal/mol.

Q: What about the Tm [2] of the same sequence?
A: Its Tm is 52.4 °C.

Q: Which results are given for GATCTTTGACAAGATC ((((((....))))))?
A: folding enthalpy [1]: -25.1 kcal/mol; Tm [2]: 39.4 °C

Q: Which results are given for GCTTCCGAAAGGAGTAGC ((((((....)))..)))?
A: folding enthalpy [1]: -24.3 kcal/mol; Tm [2]: 43.6 °C

Q: Which folding enthalpy [1] does the source give for GTTCACGAAAGTGGGAAC ((((((....)))..))) here?
A: The folding enthalpy was -13.3 kcal/mol.

Q: And the Tm [2]?
A: Its Tm is 35.4 °C.

Q: Which folding enthalpy [1] does the source give for GGTTGCGAAAGCAAGACC ((((((....)))..))) here?
A: Its folding enthalpy is -14.6 kcal/mol.

Q: What about the Tm [2] of the same sequence?
A: Its Tm is 44.2 °C.

Q: For GTTCGGCGAAAGCCCAAC (((.(((....))).))), which folding enthalpy [1] is on record?
A: The folding enthalpy was -11.2 kcal/mol.

Q: And the Tm [2]?
A: Its Tm is 37.1 °C.

Q: With GAGGTAGGAAACTACCCC (.(((((....))))).) as the sequence, how does the folding enthalpy [1] read?
A: The folding enthalpy was -12.1 kcal/mol.

Q: What about the Tm [2] of the same sequence?
A: Its Tm is 39.1 °C.

Q: Which folding enthalpy [1] does the source give for GATCCAATATGGATC ((((((...)))))) here?
A: The folding enthalpy was -38.7 kcal/mol.

Q: What about the Tm [2] of the same sequence?
A: The Tm was 51.3 °C.

Q: With GGGTGTGGAAACGCACTC (.(((.(....).))).) as the sequence, how does the folding enthalpy [1] read?
A: Its folding enthalpy is -24 kcal/mol.

Q: What about the Tm [2] of the same sequence?
A: The Tm was 47.9 °C.

Q: For GCGTTCCGAAAGGACGC (((.(((....)))))), which folding enthalpy [1] is on record?
A: The folding enthalpy was -41.9 kcal/mol.

Q: What about the Tm [2] of the same sequence?
A: The Tm was 63.3 °C.

Q: For GGTAGCGGAAACGCTATC (.(((((....))))).), which folding enthalpy [1] is on record?
A: Its folding enthalpy is -29.2 kcal/mol.

Q: What about the Tm [2] of the same sequence?
A: Its Tm is 51.8 °C.

Q: For GCCGAGAAATCGGC (((((....))))), which folding enthalpy [1] is on record?
A: Its folding enthalpy is -28.4 kcal/mol.

Q: And the Tm [2]?
A: Its Tm is 64.8 °C.

Q: With AGAACGAAAGTTCT (((((....))))) as the sequence, how does the folding enthalpy [1] read?
A: The folding enthalpy was -19.9 kcal/mol.

Q: And the Tm [2]?
A: Its Tm is 53.1 °C.

Q: What does the source list for CGTTCTCGGAAACGAACG (((..(((....))))))?
A: folding enthalpy [1]: -19.2 kcal/mol; Tm [2]: 35.8 °C

Q: Which folding enthalpy [1] does the source give for GCCGTTGGAAACAACGAC (.(((((....))))).) here?
A: The folding enthalpy was -16.9 kcal/mol.

Q: What about the Tm [2] of the same sequence?
A: The Tm was 46.2 °C.

Q: For GTTGCGACGAAAGTCAAC (((..(((....)))))), which folding enthalpy [1] is on record?
A: The folding enthalpy was -16.8 kcal/mol.

Q: And the Tm [2]?
A: The Tm was 33.5 °C.

Q: Which folding enthalpy [1] does the source give for GCAATGCGAAAGCGCTGC (((..((....))..))) here?
A: Its folding enthalpy is -20 kcal/mol.

Q: And the Tm [2]?
A: The Tm was 49.2 °C.

Q: Which folding enthalpy [1] does the source give for GATCCATGGGTGGATC ((((((....)))))) here?
A: Its folding enthalpy is -41.4 kcal/mol.

Q: What about the Tm [2] of the same sequence?
A: Its Tm is 54.4 °C.

Q: Which folding enthalpy [1] does the source give for GCAGCGCGAAAGCTATGC (((..((....))..))) here?
A: The folding enthalpy was -16.8 kcal/mol.

Q: What about the Tm [2] of the same sequence?
A: The Tm was 45.2 °C.

Q: Which results are given for GTCTGCGAAAGCAGGGAC ((((((....)))..)))?
A: folding enthalpy [1]: -7.79 kcal/mol; Tm [2]: 42.8 °C

Q: Which folding enthalpy [1] does the source give for GCTCCGCGAAAGCGATGC ((..(((....)))..)) here?
A: Its folding enthalpy is -13.3 kcal/mol.

Q: And the Tm [2]?
A: Its Tm is 40.8 °C.

Q: What does the source list for GCGGGCGAAAGCCAACGC ((((((....)))..)))?
A: folding enthalpy [1]: -22.4 kcal/mol; Tm [2]: 65.3 °C
